Paper PMC6424611 (Journal of molecular biology, 2019)
pKd: −log10 of the molar value. Where no end group is shown, it is not given here. [ ]: non-standard residue; d: D form. The star is where a group is joined. Biotin = O=C1N[C@H]2[C@H](CS[C@H]2CCCCC(=O)*)N1; TTDS = NCCCOCCOCCOCCCNC(=O)CCC(=O)*; pS = N[C@@H](COP(=O)(O)O)C(=O)O

Key:
GRID2IP-2 PDZ = GRID2IP-2 PDZ (Homo sapiens, UniProt A4D2P6); experiment: holdup assay; assay type: binding; settings: fraction of PDZ depleted; ~4 μM PDZ; biotinylated RSK1_725–735; triplicates
How it was run: (§1)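 Automated holdup in triplicate measured biotinylated (N-terminal TTDS linker) RSK1 725–735 peptides, unphosphorylated or phosphorylated, against E. coli-expressed PDZome v2 domains. Soluble lysate was adjusted to ~4 μM, giving 255 domains for the unphosphorylated and 252 for the phosphorylated peptide. Binding intensity (BI) is the fraction of PDZ depleted from the fluid phase. BI 0.2 was the high-confidence threshold.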

PDZD7-3 PDZ = molecular target: T1, PDZD7-3 PDZ (Homo sapiens, UniProt Q9H5P4); experiment: holdup assay; assay type: binding; settings: ~4 μM PDZ; for binding intensity (BI): fraction of PDZ depleted, biotinylated RSK1_725–735, triplicates; for pKd: read-out: KD, estimated, from BI, estimated 17 μM peptide
T1 sequence (Q9H5P4 862-934 limits assumed): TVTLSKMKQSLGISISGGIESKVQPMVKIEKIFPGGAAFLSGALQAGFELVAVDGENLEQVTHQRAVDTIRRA
How it was run: (§2)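 Automated holdup against N-terminally biotinylated (TTDS linker) RSK1 725–735 peptides, unphosphorylated and phosphorylated, in triplicate. PDZome v2 clones were codon-optimized and expressed in E. coli, with soluble lysate adjusted to ~4 μM. BI is the PDZ fraction depleted from the fluid phase.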

GOPC PDZ = GOPC PDZ (Homo sapiens, UniProt Q9HD26); experiment: holdup assay; assay type: binding; settings: fraction of PDZ depleted; ~4 μM PDZ; biotinylated RSK1_725–735; triplicates
GRASP PDZ = experiment: holdup assay; assay type: binding, human; settings: ~4 μM PDZ; for binding intensity (BI): fraction of PDZ depleted, biotinylated RSK1_725–735, triplicates; for pKd: read-out: KD, estimated, from BI, estimated 17 μM peptide
How it was run: as §2

PDZRN4-1 PDZ = molecular target: T2, PDZRN4-1 PDZ (Homo sapiens, UniProt Q6ZMN7); experiment: holdup assay; assay type: binding; settings: fraction of PDZ depleted; ~4 μM PDZ; biotinylated RSK1_725–735; triplicates
T2 sequence (Q6ZMN7 224-314 limits assumed): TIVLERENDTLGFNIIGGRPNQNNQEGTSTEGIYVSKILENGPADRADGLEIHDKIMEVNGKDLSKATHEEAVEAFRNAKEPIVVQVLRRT
How it was run: as §1

SNTG2 PDZ = molecular target: T3, SNTG2 PDZ (Homo sapiens, UniProt Q9NY99); experiment: holdup assay; assay type: binding; settings: ~4 μM PDZ; for binding intensity (BI): fraction of PDZ depleted, biotinylated RSK1_725–735, triplicates
T3 sequence (Q9NY99 73-156 limits assumed): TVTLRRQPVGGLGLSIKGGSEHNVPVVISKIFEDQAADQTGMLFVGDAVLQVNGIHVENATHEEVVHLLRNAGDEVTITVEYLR
How it was run: as §2

PTPN3 PDZ = experiment: holdup assay; assay type: binding, human; settings: ~4 μM PDZ; for binding intensity (BI): fraction of PDZ depleted, biotinylated RSK1_725–735, triplicates; for pKd: read-out: KD, estimated, from BI, estimated 17 μM peptide
How it was run: as §2

SHROOM2 PDZ = experiment: holdup assay; assay type: binding, human; settings: ~4 μM PDZ; for binding intensity (BI): fraction of PDZ depleted, biotinylated RSK1_725–735, triplicates; for pKd: read-out: KD, estimated, from BI, estimated 17 μM peptide
How it was run: as §2

GORASP1 PDZ = experiment: holdup assay; assay type: binding, human; settings: ~4 μM PDZ; for binding intensity (BI): fraction of PDZ depleted, biotinylated RSK1_725–735, triplicates; for pKd: read-out: KD, estimated, from BI, estimated 17 μM peptide
How it was run: as §2

SNTB1 PDZ = molecular target: T4, SNTB1 PDZ (Homo sapiens, UniProt Q13884); experiment: holdup assay; assay type: binding; settings: ~4 μM PDZ; for binding intensity (BI): fraction of PDZ depleted, biotinylated RSK1_725–735, triplicates; for pKd: read-out: KD, estimated, from BI, estimated 17 μM peptide
T4 sequence (Q13884 112-195 limits assumed): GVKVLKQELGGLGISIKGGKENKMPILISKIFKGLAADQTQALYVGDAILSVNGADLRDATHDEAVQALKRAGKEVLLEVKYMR
How it was run: as §2

SNX27 PDZ = SNX27 PDZ (Homo sapiens, UniProt Q96L92); experiment: holdup assay; assay type: binding; settings: ~4 μM PDZ; for binding intensity (BI): fraction of PDZ depleted, biotinylated RSK1_725–735, triplicates
LIN7A PDZ = experiment: holdup assay, updated analysis; assay type: binding, human; settings: weak partner; automated computational protocol
How it was run: (§3)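 The same triplicate holdup datasets (biotinylated RSK1 725–735, unphosphorylated and phosphorylated, vs ~4 μM PDZome lysates) were re-analysed with an updated automated computational protocol. This gave alternative BI values, reported as supplemental values alongside the conventional analysis.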

PDZRN3–2 PDZ = experiment: holdup assay, updated analysis; assay type: binding, human; settings: weak partner; automated computational protocol
How it was run: as §3

DLG3 PDZ = experiment: holdup assay, updated analysis; assay type: binding, human; settings: weak partner; automated computational protocol
How it was run: as §3

SYNJ2BP PDZ = molecular target: T5, SYNJ2BP PDZ (Homo sapiens, UniProt P57105); experiment: competitive fluorescence polarization; assay type: binding; settings: summary of high-throughput SPR and competitive FP
T5 sequence (P57105 13-100 limits assumed): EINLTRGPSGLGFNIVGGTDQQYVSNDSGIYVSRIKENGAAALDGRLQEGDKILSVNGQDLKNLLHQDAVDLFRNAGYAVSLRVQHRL

MPDZ-10 PDZ = experiment: holdup assay, updated analysis; assay type: binding, human; settings: weak partner; automated computational protocol
How it was run: as §3

RHPN1 PDZ = experiment: holdup assay, updated analysis; assay type: binding, human; settings: weak partner; automated computational protocol
How it was run: as §3

[1] = read-out: KD, estimated, from BI, estimated 17 μM peptide

GRID2IP-2 PDZ, sequence (A4D2P6 279-356 limits assumed): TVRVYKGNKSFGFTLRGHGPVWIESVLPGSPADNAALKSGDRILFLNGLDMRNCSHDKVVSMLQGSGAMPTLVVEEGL

| Substance | binding intensity (BI) (GRID2IP-2 PDZ) | binding intensity (BI) (PDZD7-3 PDZ) | pKd (PDZD7-3 PDZ) | binding intensity (BI) (GOPC PDZ) | binding intensity (BI) (GRASP PDZ) | pKd (GRASP PDZ) | binding intensity (BI) (PDZRN4-1 PDZ) | binding intensity (BI) (SNTG2 PDZ) | binding intensity (BI) (PTPN3 PDZ) | pKd (PTPN3 PDZ) | binding intensity (BI) (SHROOM2 PDZ) | pKd (SHROOM2 PDZ) | binding intensity (BI) (GORASP1 PDZ) | pKd (GORASP1 PDZ) | binding intensity (BI) (SNTB1 PDZ) | pKd (SNTB1 PDZ) | binding intensity (BI) (SNX27 PDZ) | further results |
| --- | --- | --- | --- | --- | --- | --- | --- | --- | --- | --- | --- | --- | --- | --- | --- | --- | --- | --- |
| phosphorylated RSK1 peptide: RSK1 C-terminal PBM peptide phosphorylated at position −3; same constructs as the unphosphorylated ({Biotin-TTDS}-RRVRKLP[pS]TTL) | 0.00 ± 0.01 | 0.15 ± 0.03 | 4.03 | 0.25 ± 0.10 | 0.04 ± 0.01 | < 4.00 | 0.54 ± 0.03 | 0.52 ± 0.05 | 0.21 ± 0.02 | 4.22 | 0.21 ± 0.01 | 4.22 | 0.23 ± 0.03 | 4.27 | 0.45 ± 0.08 | 4.73 | 0.47 ± 0.02 | interaction partner by updated analysis (LIN7A PDZ): new partners; interaction partner by updated analysis (PDZRN3–2 PDZ): new partners; interaction partner by updated analysis (DLG3 PDZ): new partners |
| unphosphorylated RSK1 peptide: C-terminal RSK1 PBM peptide; RSK1_725–735 (holdup, SPR), RSK1_729–735 (direct FP), RSK1_683–735 (competitive FP) ({Biotin-TTDS}-RRVRKLPSTTL) | 0.67 ± 0.02 | 0.60 ±0.03 | 5.01 | 0.63 ± 0.05 | 0.29 ± 0.01 | 4.41 | 0.51 ± 0.02 | 0.41 ± 0.02 | 0.05 ± 0.02 | < 4.00 | 0.00 ± 0.01 | < 4.00 | 0.01 ± 0.02 | < 4.00 | 0.22 ± 0.04 | 4.24 | 0.08 ± 0.07 | pKd (SNTG2 PDZ; [1]): 4.66; pKd (SNX27 PDZ; [1]): < 4.00; dissociation constant (SYNJ2BP PDZ): no interaction was detectable; interaction partner by updated analysis (MPDZ-10 PDZ): new interaction partners; interaction partner by updated analysis (RHPN1 PDZ): new interaction partners |
